Compound activity (PubChem BioAssay)
Most compounds without a hit are left out; they make up all but 2.2% or so of the library.
dFosB act-1: enhances mouse delta FosB homodimer DNA binding; P13346; purified delta FosB, TAMRA-CDK5 oligo fluorescence polarization; percent of positive-control signal above neutral wells; activation, % at 25 µM; 0.99% of 340,000 active; AID 493131;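 active = mean activation above about 17%, with every replicate also reaching it, limit read from the data, passing the limit was not always enough; inconclusive = only one of the two conditions met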
Target sequence (P13346 whole entry, looked up): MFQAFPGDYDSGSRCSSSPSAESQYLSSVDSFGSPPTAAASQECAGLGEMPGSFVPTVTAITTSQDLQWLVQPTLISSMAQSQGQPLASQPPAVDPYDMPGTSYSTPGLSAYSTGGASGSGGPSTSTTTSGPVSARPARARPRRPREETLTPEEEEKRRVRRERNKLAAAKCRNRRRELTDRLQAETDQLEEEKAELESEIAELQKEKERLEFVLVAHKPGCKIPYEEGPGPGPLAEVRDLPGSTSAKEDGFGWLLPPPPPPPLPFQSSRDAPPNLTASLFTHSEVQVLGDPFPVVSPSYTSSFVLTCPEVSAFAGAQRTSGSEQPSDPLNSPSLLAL
CAL PDZ FP-1: blocks peptide binding to the human CAL PDZ domain; purified CAL PDZ, TMR-peptide fluorescence polarization, 1 h; inhibition, % at 24.9 µM; 0.92% of 300,000 active; AID 602252;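 active = mean inhibition of at least 30% with at least half of replicates also reaching 30%; inconclusive = no clear call, values can overlap the other calls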
CAL PDZ FP-2: human CAL PDZ-peptide interaction inhibition | AID 504414 | 0.02% of 330,000 active | inhibition, % at 20 µM | purified CAL PDZ, TMR-peptide fluorescence polarization, 1 h;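 active = highest replicate inhibition of at least 40%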
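Read-out basis: mP drop reported as inhibition | Assay system: Tagged CAL PDZ protein CerCALP, purified | Benchmarks: Unlabelled peptide for full inhibition, DMSO wells as neutral | Schedule: 1 h incubation at room temperature before polarization reading | Buffer or medium: Sodium phosphate/NaCl buffer pH 7.4 with TCEP, IgG, Thesit | Doses: Single point, 20 µM | Measured by: Fluorescence polarization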
CDK5 inh: inhibitors of human CDK5/p35 kinase; 0.01% of 330,000 active; inhibition, % at 10 µM; Recombinant CDK5/p35, ADP-Glo luminescence, 60 min; AID 488839;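 active = highest replicate inhibition of at least 50% and at least 75% of replicates reaching 50%; inconclusive = only one of the two criteria met; inactive = both criteria failed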
Rtt109 Vps75: inhibitors of Candida albicans Rtt109/Vps75 histone acetyltransferase | Q5AAJ8 | purified Rtt109/Vps75, ThioGlo CoA-SH fluorescence, 4 h | 0.16% of 330,000 active | inhibition, % at 34.9 µM;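 active = inhibition of at least 50% in every replicate; inconclusive = best replicate reaches 50% inhibition but some replicates fall short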
Target sequence (Q5AAJ8 whole entry, looked up): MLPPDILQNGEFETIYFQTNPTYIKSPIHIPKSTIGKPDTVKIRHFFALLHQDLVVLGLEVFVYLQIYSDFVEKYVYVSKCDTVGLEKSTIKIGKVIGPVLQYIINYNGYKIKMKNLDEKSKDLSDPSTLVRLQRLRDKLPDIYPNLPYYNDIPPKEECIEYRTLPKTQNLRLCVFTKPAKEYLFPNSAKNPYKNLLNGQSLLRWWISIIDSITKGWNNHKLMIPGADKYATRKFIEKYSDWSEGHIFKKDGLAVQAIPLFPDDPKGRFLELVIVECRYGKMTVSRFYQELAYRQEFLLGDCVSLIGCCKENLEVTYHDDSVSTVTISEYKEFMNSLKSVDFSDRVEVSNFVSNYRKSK
DYRK1A inh: Dyrk1A (rat) kinase inhibition; ADP-Glo luminescence, NFATc1 peptide; inhibition, % at 12.5 µM; Q63470; AID 504441; 0.43% of 310,000 active; in the data active = inhibition above about 50%
dFosB act-2: activators of mouse delta FosB homodimer DNA binding. shares compounds with dFosB act-1. purified delta FosB, TAMRA-CDK5 oligo fluorescence polarization; normalised: neutral wells 0, positive control 100. activation, % at 24.9 µM. 2,400 tested, under 10 active;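 active = highest replicate activation at or above 34% and every replicate reaching that threshold; inconclusive = meets only one of the two criteria; inactive = meets neither criterion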;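 also: higher polarization means more probe DNA bound by delta FosB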
Of the large screens only hits and unclear results are named; the others gave an inactive call (follow-up assays come after a bar, where shown).

CCOc1ccc(N2CC(C(=O)Nc3cccc(S(=O)(=O)N4CCCC4)c3)CC2=O)cc1 (stereo not given)	none
CC1CN(C(=O)c2cccc(S(=O)(=O)Nc3ccccc3Cl)c2)CC(C)O1 (stereo not given)	none
C=CCn1c(=O)c2ccccc2n2c(SCc3nnc(-c4ccccc4Br)o3)nnc12	none
O=C(N/N=C/c1ccncc1)c1cccc(S(=O)(=O)Nc2ccc(Cl)cc2)c1	dFosB act-1 45 | dFosB act-2 inactive
Cc1nc([N+](=O)[O-])nn1C12CC3CC(CC(Cl)(C3)C1)C2	none
CCOC(=O)c1cnc(SCC(=O)Nc2sc(C)c(C)c2C#N)nc1N	dFosB act-1 45 | dFosB act-2 inactive
O=C(N/N=C/c1cccnc1)c1cccc(NC(=O)c2cccc(Br)c2)c1	dFosB act-1 45 | dFosB act-2 inactive
COc1cc(-c2cc3nc(C)c(C)c(=O)n3[nH]2)cc(OC)c1OC	dFosB act-1 22 (no result: Rtt109 Vps75) | dFosB act-2 inactive
CCOc1cc(NC(=S)NCCOC)c(OCC)cc1NC(=O)c1ccco1	none
COc1ccccc1CNC(=O)COC(=O)c1cccc(S(=O)(=O)N2CCCC2)c1	none (no result: CAL PDZ FP-1)
CC(C)Cn1c(N)c(C(=O)COC(=O)c2ccc(O)cc2)c(=O)n(C)c1=O	none
CNC(=O)c1ccc(CNC(=O)OCc2ccccc2)cc1	none
CCCn1c(SCC(=O)NCC(=O)Nc2ccc(F)c(F)c2F)nc2ccccc2c1=O	dFosB act-1 26 (no result: DYRK1A inh) | dFosB act-2 inactive
COC(=O)C(N)Cc1ccc(O)c(O)c1 (stereo not given)	none
Nc1c(S(=O)(=O)c2cccs2)c2nc3ccccc3nc2n1Cc1cccs1	dFosB act-1 26 | dFosB act-2 inactive
Cc1ccc(Cl)c(OCC(=O)NCC(c2cccs2)N2CCOCC2)c1 (stereo not given)	none
CN1/C(=C/C(=O)CSc2ccccc2C(=O)O)C(C)(C)c2ccccc21	dFosB act-1 19 | dFosB act-2 inactive
CN(C)CCCn1c(SCC(=O)N2c3ccccc3Sc3ccccc32)nc2ccccc2c1=O	dFosB act-1 24, Rtt109 Vps75 inconclusive | dFosB act-2 inactive
O=C(Nc1nc2c(F)c(F)c(F)cc2s1)c1ccco1	dFosB act-1 30 | dFosB act-2 inactive
CCOC(=O)c1sc(NC(=O)CSc2nc3c(cc2C#N)CCCCCC3)c(C#N)c1C	dFosB act-1 19 | dFosB act-2 inactive
CCCn1c(O)c(N=NC(=O)CNC(=O)/C=C/c2ccc(OC)cc2)c2ccccc21	none
COc1ccc(Nc2nnc(SCC(=O)/C=C3/N(C)c4ccccc4C3(C)C)s2)cc1	dFosB act-1 43 | dFosB act-2 inactive
COc1cc(NC(=O)c2nn(C)c3c2CS(=O)(=O)c2ccccc2-3)cc(OC)c1	dFosB act-1 23 | dFosB act-2 inactive
C#CCOc1nc(Nc2cccc([N+](=O)[O-])c2)nc(OCC#C)n1	dFosB act-1 29 | dFosB act-2 inactive
CCc1ccc(C(=O)Nc2ccc3c(c2)n(C)c(=O)n3C)cc1	none (no result: CAL PDZ FP-1)
CC(C)NC(=O)Nc1ccc2c(c1)C(=O)N([C@H](C)CO)C[C@H](C)[C@@H](CN(C)C(=O)NC(C)C)O2	none
CCSC(=O)N=Nc1ccc(O)cc1	none (no result: DYRK1A inh)
CCOC(=O)c1sc2nc(C)nc(SC(C)C(=O)N(C)c3ccccc3)c2c1C (stereo not given)	none (no result: CAL PDZ FP-1)
CCOC(=O)c1cnc(SCC(=O)Nc2cc(C(F)(F)F)ccc2N2CCOCC2)nc1N	dFosB act-1 20 | dFosB act-2 inactive
Cc1ccc(Nc2nc(NCCCN3CCOCC3)nc(N)c2[N+](=O)[O-])cc1C	none
Cc1ccc(/C=N\NC(=O)Cc2noc3ccccc23)cc1	dFosB act-1 22 (no result: CAL PDZ FP-2) | dFosB act-2 inconclusive
COc1ccc(NS(=O)(=O)c2cccc(C(=O)NN=Cc3ccc(OC)cc3OC)c2)cc1	dFosB act-1 26 (no result: CAL PDZ FP-1) | dFosB act-2 inactive
COC(C(=O)Nc1ccnn1C1CCN(Cc2cnn(C(C)C)c2)CC1)c1ccccc1 (stereo not given)	none
COc1ccc(C(=O)Sc2ccc(Cl)cc2)cc1OC	dFosB act-1 21 | dFosB act-2 inactive
CN(Cc1ccco1)C(=O)Cn1nc(-c2ccc(Cl)cc2)ccc1=O	none (no result: Rtt109 Vps75)
COc1ccc(NC(=O)CCN2C(=O)c3ccncc3C2=O)cc1OC	none
CCCn1c(=S)[nH]c2cc(C(=O)N3CCc4ccccc43)ccc2c1=O	dFosB act-1 50 | dFosB act-2 inactive
CC(c1ccccc1)N(NC(=O)C(O)(c1ccccc1)c1ccccc1)C(=O)c1ccccc1 (stereo not given)	dFosB act-1 38 (no result: DYRK1A inh) | dFosB act-2 inactive
O=C(COc1c(Br)cc(Br)cc1Br)N/N=C/c1ccco1	dFosB act-1 31 (no result: CAL PDZ FP-1, DYRK1A inh) | dFosB act-2 inactive
Cc1sc(NC(=O)CSc2nnc(COc3ccc(Cl)cc3)n2C)c(C#N)c1C	dFosB act-1 22 | dFosB act-2 inactive
CCCNC(=O)c1ccc(COc2cccc3ccccc23)o1	none (no result: DYRK1A inh)
NC(=O)Nc1ccc(C(=O)OCC(=O)Nc2sccc2C(N)=O)cc1	dFosB act-1 17 | dFosB act-2 inactive
CCN(c1ccccc1)S(=O)(=O)c1cc(CN2C(=O)c3cccnc3C2=O)ccc1OC	none
Cc1ccc(-c2nnc(SCC(=O)Nc3sc(C)c(C)c3C#N)n2C)cc1	dFosB act-1 100 (no result: CAL PDZ FP-1) | dFosB act-2 inactive
Cc1ccc(Nc2nc(N)c([N+](=O)[O-])c(NCc3ccccc3)n2)cc1	dFosB act-1 47 (no result: CAL PDZ FP-1) | dFosB act-2 inactive
O=C(/C=C/c1ccccc1)Nc1ccc(Br)cn1	dFosB act-1 23 (no result: DYRK1A inh) | dFosB act-2 inactive
CCOC(=O)C1(Cc2cccc(Cl)c2)CCCN(C(=O)c2cccc(C)n2)C1 (stereo not given)	none (no result: CAL PDZ FP-2)
O=C(Nc1nc(-c2cccnc2)cs1)c1ccccc1Cl	dFosB act-1 24 | dFosB act-2 inactive
CC(C)CCN(CCC(C)C)C(CO)(CO)CO	none
COc1nc(Nc2cccc([N+](=O)[O-])c2)nc(OC)n1	dFosB act-1 106 | dFosB act-2 inactive
Cc1ccc(Oc2ccc(-c3nc(N)nc(N)n3)cc2)cc1	none
Cn1c(=O)c(-c2cc(=O)[nH][nH]2)c(O)c2ccccc21	none
COc1cc(OC)c2nc(C)c3c(c2c1)N(c1ccc(O)cc1)CC3	dFosB act-1 47 | dFosB act-2 inactive
Cc1ccc(S(=O)(=O)N2CCC(NC(=O)c3cccnc3)CC2)cc1Cl	none
O=C(Nc1ccon1)c1sc2cc(Cl)ccc2c1Cl	dFosB act-1 41 | dFosB act-2 inactive
CCC(C)C(NC(N)=O)C(=O)Nc1ccc(OCc2ccccc2)cc1 (stereo not given)	dFosB act-1 43 | dFosB act-2 inactive
Cc1cccc(Nc2nc(N)c([N+](=O)[O-])c(NCc3ccco3)n2)c1	dFosB act-1 53 (no result: CAL PDZ FP-1) | dFosB act-2 inactive
O=C(O)c1ccccc1C(=O)Nc1ccccc1	none
